Tests used:
Format in all cases: functional, cell-based
[1] = system: MCF7; experiment: Anticancer activity against human MCF7 cells after 24 hrs by MTT assay; conditions: MCF7, 24 h
Summary of the method: (§1)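 Cells maintained in RPMI-1640 with 10% heat-inactivated FBS and 1% penicillin/streptomycin. Seeded at 4.0 × 10³ cells/well for 12 h, then exposed to compounds over a 10 nM–1 mM range for 24 h. MTT added to 0.5 mg/ml final for 30 min. Cells washed twice in PBS and lysed in DMSO. Absorbance read at 570 nm; IC50 reported.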

[2] = system: DU-145; experiment: Anticancer activity against human DU145 cells after 24 hrs by MTT assay; conditions: DU-145, 24 h; summary of the method: as §1
[3] = system: MIA PaCa-2; experiment: Anticancer activity against human MIAPaCa2 cells after 24 hrs by MTT assay; conditions: MIA PaCa-2, 24 h; summary of the method: as §1
[4] = system: LNCaP; experiment: Anticancer activity against human LNCAP cells after 24 hrs by MTT assay; summary of the method: as §1
[5] = system: HCT-116; experiment: Anticancer activity against human HCT116 cells after 24 hrs by MTT assay; conditions: HCT-116, 24 h; summary of the method: as §1
[6] = system: PC-3; experiment: Anticancer activity against human PC3 cells after 24 hrs by MTT assay; conditions: PC-3, 24 h; summary of the method: as §1
[7] = Anticancer activity against human MDA231 cells after 24 hrs by MTT assay; conditions: MDA-MB-231, 24 h; summary of the method: as §1

SMILES | IC50 [1] [µM] | IC50 [2] [µM] | IC50 [3] [µM] | IC50 [4] [µM] | IC50 [5] [µM] | IC50 [6] [µM] | IC50 [7] [µM]
COc1ccc(-c2noc(-c3cccnc3)n2)cc1OC1CCCC1 | > 1000 | > 1000 | > 1000 | > 1000 | > 1000 | > 1000 | > 1000
COc1ccc(-c2noc(-c3ccc(Cl)cc3)n2)cc1OC1CCCC1 | 174 | 122 | 0.74 | 20.8 | > 1000 | > 1000 | 396
COc1ccc(-c2noc(-c3ccc(F)cc3)n2)cc1O | > 1000 | > 1000 | 351 | > 1000 | > 1000 | > 1000 | > 1000
COc1ccc(-c2noc(-c3ccc(F)cc3)n2)cc1OC1CCCC1 | 3.88 | 20.7 | 6.09 | 87.9 | 210 | > 1000 | 55.5
c1ccc(-c2noc(-c3ccncc3)n2)cc1 | > 1000 | 657 | 497 | 710 | > 1000 | > 1000 | > 1000
COc1ccc(-c2noc(CC(C)=O)n2)cc1OC1CCCC1 | 174 | 302 | 3.01 | 28.3 | 185 | > 1000 | 53.3
COc1ccc(-c2noc(C3CCCN3)n2)cc1OC1CCCC1 (stereo not drawn) | > 1000 | 242 | 19.5 | 0.043 | 185 | > 1000 | 212
COc1ccc(-c2noc(-c3ccncc3)n2)cc1OC1CCCC1 | > 1000 | > 1000 | 9.33 | > 1000 | > 1000 | > 1000 | 240
Fc1ccc(-c2nc(-c3ccccc3)no2)cc1 | > 1000 | > 1000 | > 1000 | 23.7 | > 1000 | > 1000 | > 1000
COc1ccc(-c2noc(C3CCNCC3)n2)cc1OC1CCCC1 | 3.88 | 0.057 | 0.54 | 0.01 | 1.54 | > 1000 | 0.37
COc1ccc(-c2noc(-c3ccccc3)n2)cc1OC1CCCC1 | > 1000 | > 1000 | > 1000 | > 1000 | > 1000 | > 1000 | > 1000
COc1ccc(-c2noc(Cc3c[nH]c4ccccc34)n2)cc1OC1CCCC1 | > 1000 | > 1000 | 9.56 | > 1000 | > 1000 | > 1000 | > 1000
COc1cc(-c2noc(-c3ccncc3)n2)ccc1OCc1ccccc1 | > 1000 | > 1000 | > 1000 | > 1000 | > 1000 | > 1000 | > 1000
COc1ccc(-c2noc(-c3ccc(O)cc3)n2)cc1OC1CCCC1 | 0.39 | 0.78 | 0.48 | 0.86 | 0.27 | 162 | 0.31

Reference: ChEMBL document CHEMBL1151891, “Synthesis and anticancer activities of novel 3,5-disubstituted-1,2,4-oxadiazoles” (Bioorg Med Chem Lett, 2009)
